Source: ChEMBL document CHEMBL1671740, “Increased temperature enhances the antimicrobial effects of daptomycin, vancomycin, tigecycline, fosfomycin, and cefamandole on staphylococcal biofilms” (2010)
Values after ≈ are worked out from the molar mass of the structure shown. Active and inactive are the calls of the source. The calls are words filed in the database; no cut-off is given here.

Legend:
Staphylococcus aureus [1] = experiment: Antimicrobial activity against Staphylococcus aureus isolated from human preoperative skin by […]; type: functional
Staphylococcus [2] = experiment: Antimicrobial activity against Staphylococcus isolates biofilms assessed as change in optical density ratio of biofilms at 1000 mg/litre at ambient temperature of 45 degC after 24 hrs relative to baseline; type: functional
Summary of the method: (§1)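 Static microtiter biofilms of 34 clinical S. aureus and CoNS isolates from orthopedic implant infections or preoperative skin, plus reference strains. Inoculum was McFarland 0.5 diluted 1:100 in calcium-supplemented MHB, grown 24 h at 35°C in ambient air. Established biofilms were exposed to drug for 24 h at 35, 40 or 45°C, then formalin-fixed and stained with 1% crystal violet for 5 min, and OD read at 550 nm in quadruplicate.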

Staphylococcus [3] = experiment: Antimicrobial activity against Staphylococcus isolates biofilms assessed as decrease in bacterial load at 100 mg/litre at ambient temperature of 35 degC after 24 hrs relative to baseline; type: functional
Summary of the method: (§2)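 24-h static biofilms of the staphylococcal isolates were exposed to drug for 24 h at 35, 40 or 45°C. Biofilms were not fixed but scraped off and resuspended in MHB, then serially diluted and 0.1 ml plated on blood agar, read after 48 h at 35°C in ambient air. Done in duplicate as mean log10 CFU/ml; log reduction was taken versus untreated biofilm.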

[4] = test system: Staphylococcus epidermidis; experiment: Antimicrobial activity against Staphylococcus epidermidis DSM3269 by […]; type: functional
Staphylococcus aureus [5] = experiment: Antimicrobial activity against Staphylococcus aureus ATCC 29213 administered as powder at 45 degC after 24 hrs; type: functional; conditions: ATCC 29213, 24 h
Summary of the method: (§3)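 Antimicrobials, as powder or in solution as used for MIC testing, held at 45°C for 1 and 24 h in three independent experiments. MICs were then determined by the CLSI microtiter plate method in cation-adjusted Mueller-Hinton medium, with MHB containing 50 μg/ml calcium for daptomycin. Values are median (range) […] in mg/liter.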

Staphylococcus aureus [6] = experiment: Antimicrobial activity against Staphylococcus aureus ATCC 29213 by […]; type: functional
Staphylococcus aureus [7] = experiment: Antimicrobial activity against Staphylococcus aureus isolated from human prosthetic joint infection site by […]; type: functional
Staphylococcus [8] = experiment: Antimicrobial activity against Staphylococcus isolates biofilms assessed as change in optical density ratio of biofilms at 1000 mg/litre at ambient temperature of 35 degC after 24 hrs relative to baseline; type: functional; summary of the method: as §1
Staphylococcus [9] = experiment: Antimicrobial activity against coagulase-negative Staphylococcus isolated from human prosthetic joint infection site by […]; type: functional
Staphylococcus [10] = experiment: Antimicrobial activity against Staphylococcus isolates biofilms assessed as change in optical density ratio of biofilms at 250 mg/litre at ambient temperature of 45 degC after 24 hrs relative to baseline; type: functional; summary of the method: as §1
Staphylococcus [11] = experiment: Antimicrobial activity against Staphylococcus isolates biofilms assessed as change in optical density ratio of biofilms at 1000 mg/litre at ambient temperature of 40 degC after 24 hrs relative to baseline; type: functional; summary of the method: as §1
[12] = test system: Staphylococcus epidermidis; experiment: Antimicrobial activity against Staphylococcus epidermidis isolate OR1 treated in solution at 45 degC after 24 hrs; type: functional; conditions: isolate OR1, 24 h; summary of the method: as §3
[13] = test system: Staphylococcus epidermidis; experiment: Antimicrobial activity against Staphylococcus epidermidis isolate KO8 isolated from healthy human skin by […]; type: functional
Staphylococcus [14] = experiment: Antimicrobial activity against Staphylococcus isolates biofilms assessed as change in optical density ratio of biofilms at 250 mg/litre at ambient temperature of 40 degC after 24 hrs relative to baseline; type: functional; summary of the method: as §1
Staphylococcus [15] = experiment: Antimicrobial activity against Staphylococcus isolates biofilms assessed as change in optical density ratio of biofilms at 250 mg/litre at ambient temperature of 35 degC after 24 hrs relative to baseline; type: functional; summary of the method: as §1
Staphylococcus [16] = experiment: Antimicrobial activity against coagulase-negative Staphylococcus isolated from human preoperative skin by […]; type: functional
Staphylococcus [17] = experiment: Antimicrobial activity against Staphylococcus isolates biofilms assessed as change in optical density ratio of biofilms at 25 mg/litre at ambient temperature of 35 degC after 24 hrs relative to baseline; type: functional; summary of the method: as §1
Staphylococcus [18] = experiment: Antimicrobial activity against Staphylococcus isolates biofilms assessed as change in optical density ratio of biofilms at 5 mg/litre at ambient temperature of 35 degC after 24 hrs relative to baseline; type: functional; summary of the method: as §1
Staphylococcus [19] = experiment: Antimicrobial activity against Staphylococcus isolates biofilms assessed as change in optical density ratio of biofilms at 1 mg/litre at ambient temperature of 45 degC after 24 hrs relative to baseline; type: functional; summary of the method: as §1
Staphylococcus [20] = experiment: Antimicrobial activity against Staphylococcus isolates biofilms assessed as change in optical density ratio of biofilms at 5 mg/litre at ambient temperature of 40 degC after 24 hrs relative to baseline; type: functional; summary of the method: as §1
Staphylococcus [21] = experiment: Antimicrobial activity against Staphylococcus isolates biofilms assessed as change in optical density ratio of biofilms at 5 mg/litre at ambient temperature of 45 degC after 24 hrs relative to baseline; type: functional; summary of the method: as §1
Staphylococcus [22] = experiment: Antimicrobial activity against Staphylococcus isolates biofilms assessed as change in optical density ratio of biofilms at 25 mg/litre at ambient temperature of 40 degC after 24 hrs relative to baseline; type: functional; summary of the method: as §1
Staphylococcus [23] = experiment: Antimicrobial activity against Staphylococcus isolates biofilms assessed as change in optical density ratio of biofilms at 1 mg/litre at ambient temperature of 35 degC after 24 hrs relative to baseline; type: functional; summary of the method: as §1
Staphylococcus [24] = experiment: Antimicrobial activity against Staphylococcus isolates biofilms assessed as decrease in bacterial load at 1 to 25 mg/litre at ambient temperature of 30 to 45 degC after 24 hrs relative to baseline; type: functional, organism-based; conditions: in the assay text read “35 to 45 degC” for “30 to 45 degC”; summary of the method: as §2
Staphylococcus [25] = experiment: Antimicrobial activity against Staphylococcus isolates biofilms assessed as change in optical density ratio of biofilms at 1 mg/litre at ambient temperature of 40 degC after 24 hrs relative to baseline; type: functional; summary of the method: as §1
Staphylococcus [26] = experiment: Antimicrobial activity against Staphylococcus isolates biofilms assessed as change in optical density ratio of biofilms at 25 mg/litre at ambient temperature of 45 degC after 24 hrs relative to baseline; type: functional; summary of the method: as §1
Staphylococcus [27] = experiment: Antimicrobial activity against Staphylococcus isolates biofilms assessed as decrease in bacterial load at 5 to 100 mg/litre at ambient temperature of […] after 24 hrs relative to baseline; type: functional, organism-based
Summary of the method: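 Static 24-h biofilms of staphylococcal isolates (S. aureus, CoNS) and reference strains were grown at 35°C in calcium-supplemented MHB from a 1:100-diluted McFarland 0.5 inoculum. They were then exposed to drug at 5, 25 or 100 mg/liter for 24 h at 35, 40 or 45°C. Biofilms were scraped into MHB, serially diluted and plated on blood agar (35°C, 48 h), in duplicate, giving mean log10 CFU/ml against untreated.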

Row | SMILES | MIC (Staphylococcus aureus [1]) | Activity (Staphylococcus [3]) | MIC [4] | MIC (Staphylococcus aureus [5]) | MIC (Staphylococcus aureus [6]) | MIC (Staphylococcus aureus [7]) | MIC (Staphylococcus [9]) | MIC [12] | MIC [13] | MIC (Staphylococcus [16]) | further results
1 | C[C@@H]1O[C@@H]1P(=O)(O)O [FOSFOMYCIN] | 64 µg/mL (≈ 464 µM) | inactive | 1 µg/mL (≈ 7.24 µM) | 1 µg/mL (≈ 7.24 µM) | 4 µg/mL (≈ 29 µM) | 4 µg/mL (≈ 29 µM) | 16 µg/mL (≈ 116 µM) | 32 µg/mL (≈ 232 µM) | 16 µg/mL (≈ 116 µM) | 32 µg/mL (≈ 232 µM) | Ratio (Staphylococcus [2]): 0.63; Ratio (Staphylococcus [8]): 0.78; Ratio (Staphylococcus [10]): 0.69; Ratio (Staphylococcus [11]): 0.65; Ratio (Staphylococcus [14]): 0.75; Ratio (Staphylococcus [15]): 1.01
2 | CN(C)c1cc(NC(=O)CNC(C)(C)C)c(O)c2c1C[C@H]1C[C@H]3[C@H](N(C)C)C(O)=C(C(N)=O)C(=O)[C@@]3(O)C(O)=C1C2=O [TIGECYCLINE] | 0.06 µg/mL (≈ 0.102 µM) | inactive | 0.5 µg/mL (≈ 0.854 µM) | 1 µg/mL (≈ 1.71 µM) | 0.06 µg/mL (≈ 0.102 µM) | 0.125 µg/mL (≈ 0.213 µM) | 0.06 µg/mL (≈ 0.102 µM) | 2 µg/mL (≈ 3.41 µM) | 0.125 µg/mL (≈ 0.213 µM) | 0.03 µg/mL (≈ 0.0512 µM) | Ratio (Staphylococcus [17]): 1.12; Ratio (Staphylococcus [18]): 0.99; Ratio (Staphylococcus [19]): 0.93; Ratio (Staphylococcus [20]): 1.1; Ratio (Staphylococcus [21]): 0.86; Ratio (Staphylococcus [22]): 0.83; Ratio (Staphylococcus [23]): 0.98; Activity (Staphylococcus [24]): inactive; Ratio (Staphylococcus [25]): 1.31; Ratio (Staphylococcus [26]): 1.32
3 | CN[C@H](CC(C)C)C(=O)N[C@H]1C(=O)N[C@@H](CC(N)=O)C(=O)N[C@H]2C(=O)N[C@H]3C(=O)N[C@H](C(=O)N[C@H](C(=O)O)c4cc(O)cc(O)c4-c4cc3ccc4O)[C@H](O)c3ccc(c(Cl)c3)Oc3cc2cc(c3O[C@@H]2O[C@H](CO)[C@@H](O)[C@H](O)[C@H]2O[C@H]2C[C@](C)(N)[C@H](O)[C@H](C)O2)Oc2ccc(cc2Cl)[C@H]1O [VANCOMYCIN] | 0.5 µg/mL (≈ 0.345 µM) | inactive | 2 µg/mL (≈ 1.38 µM) | 0.5 µg/mL (≈ 0.345 µM) | 0.5 µg/mL (≈ 0.345 µM) | 0.5 µg/mL (≈ 0.345 µM) | 2 µg/mL (≈ 1.38 µM) | 2 µg/mL (≈ 1.38 µM) | 1 µg/mL (≈ 0.69 µM) | 0.75 µg/mL (≈ 0.518 µM) | Activity (Staphylococcus [27]): inactive
